Data set [1] deals with HUVEC. Put plainly: Antimigratory activity in HUVEC at 0.2 to 2 uM after 6 hrs in presence of 5% fetal bovine serum by transwell assay. The class given is functional, cell-based. The settings on record: Homo sapiens. Put shortly: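 Serum-starved confluent HUVEC pre-treated overnight with compound or vehicle in 5% FBS medium. Then placed in the upper chamber of 8 µm-pore Transwells (6×10^4 cells/well) and allowed to migrate 6 h toward 5% FBS or starvation medium. Migrated cells fixed, H&E stained, and counted in five fields/well; expressed as % of control; replicates from two independent experiments.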

Another data set relates to EA.hy 926. Briefly: Antiproliferative activity against human EAhy926 cells assessed as decrease in cell viability at 0.2 to 2 uM after 24 to 48 hrs in presence of 2.5% fetal bovine serum by MTT assay. The class given is functional, cell-based. The gist of the method:
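EA.hy926 seeded at 4×10^3/well, adhered 24 h, and starved 4 h in 0.25% BSA medium. Then treated with compound or 0.1% v/v DMSO in medium with 2.5% FBS for 48 h. MTT 0.5 mg/mL for 4 h, A595 with 630 nm correction, cell number from a standard curve. Expressed as % of DMSO control; replicates from two independent experiments.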
In general terms: Tetrazolium assays rely on reduction of a dye to a coloured formazan, in cell work by metabolically active cells.

Data set [2] in a line: Antiproliferative activity against human EAhy926 cells assessed as decrease in cell viability after 24 to 48 hrs in presence of 2.5% fetal bovine serum by MTT assay. It is filed as functional, cell-based. The settings on record: EA.hy 926. The gist of the method: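 EA.hy926 in DMEM with 2.5% FBS exposed 48 h to serial 1:2 compound dilutions spanning 0.125–50 μM. Viable cells measured by MTT (0.5 mg/mL, 4 h, A595/630 nm). IC50 (mean ± SEM) fitted by non-linear regression from eight or more points.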

In data set [3] the test system is HUVEC. Briefly: Inhibition of VEGF-165-induced HUVEC chemotactic migration at 0.2 to 2 uM after 6 hrs by transwell assay. The class given is functional, cell-based. The conditions noted are these: Homo sapiens. Put shortly:
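Serum-starved HUVEC were pre-treated overnight with compound or vehicle in 5% FBS medium. Cells were then seeded at 6×10^4 per upper Transwell chamber (8 µm pores) and migrated for 6 h toward VEGF-165 (50 ng/mL) or starvation medium. Migrated cells were ethanol-fixed, stained with H&E and counted in five fields per well. Results are % of control from at least two independent experiments.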

Data set [4] concerns HUVEC. Briefly: Antiangiogenic activity in HUVEC assessed as inhibition of VEGF-165-induced tube formation at 0.2 to 2 uM after 24 hrs by matrigel assay. It is filed as functional, cell-based. The conditions noted are these: Homo sapiens. The gist of the method:
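HUVEC seeded at 2×10^4 cells/well on growth factor-reduced Matrigel after pre-starvation, then given compound or vehicle (up to 0.1% v/v DMSO), with or without VEGF-165, for 24 h. Fixed in ice-cold ethanol and stained with haematoxylin-eosin. Tube-like structures counted in at least 5 fields/well and expressed as % of vehicle control; replicates from two independent experiments.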

The subject of data set [5] is HUVEC. Put plainly: Inhibition of total protein tyrosine kinase activity in serum-starved HUVEC at 1 to 4 uM after 2 hrs. The settings on record: Homo sapiens. It is filed as cell-based.
Data set [6] is described as follows: Effect on total VEGFR2 levels in VEGF-165-induced serum-starved HUVEC at 2 uM preincubated for 2 hrs followed by VEGF-165 induction measured after 5 mins by Western blot analysis. The class given is cell-based. The conditions noted are these: human. Put shortly: (§1)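 Serum-starved HUVEC were given 2 µM compound or vehicle for 2 h, then VEGF-165 (50 ng/mL) or PBS for 5 min. Lysates with equal protein were run on SDS-PAGE and immunoblotted for phospho-VEGFR2 (Tyr951, 996, 1056, 1175), p-AKT Ser473, p-ERK1/2 and the total proteins. Detection was by ECL with densitometry. Phospho signals were normalized to total protein, n = 3.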
For orientation: A western blot detects proteins with antibodies after separation by electrophoresis.

Data set [7] concerns the target Vascular endothelial growth factor receptor 2 (Homo sapiens) (UniProt P35968). Briefly: Inhibition of VEGF-165-induced VEGFR2 autophosphorylation in serum-starved HUVEC assessed as decrease in AKT phosphorylation at 2 uM preincubated for 2 hrs followed by VEGF-165 induction measured after 5 mins by Western blot analysis. It is filed as cell-based. Put shortly:
as §1

Data set [8] shares this target. Put plainly: Inhibition of VEGF-165-induced VEGFR2 autophosphorylation in serum-starved HUVEC assessed as decrease in ERK1/2 phosphorylation at 2 uM preincubated for 2 hrs followed by VEGF-165 induction measured after 5 mins by Western blot analysis. The class given is cell-based. Put shortly: as §1
Data set [9] concerns Lewis lung carcinoma. Put plainly: Antitumor activity against mouse LLC cells allografted in C57BL/6 mouse assessed as tumor growth inhibition at 0.2 mg/kg, ip administered thrice a week for 2 weeks starting 24 hrs before tumor implantation measured every other day of compound dosing by electronic caliper-based method. It is filed as functional, organism-based. The gist of the method: (§2)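 Male 6–8 week C57BL/6 mice (groups of 5–6) inoculated sc in the right flank with 5×10^5 LLC cells. Compound (0.2 mg/kg) or DMSO vehicle given ip thrice weekly for 2 weeks, starting 24 h before implantation. Tumors measured by caliper every other day. At end-point, anti-CD31 IHC (1:100) of tumor sections, with immunoreactive cells counted in six high-power fields.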

The subject of data set [10] is Mus musculus. Briefly: Toxicity in C57BL/6 mouse allografted with mouse LLC cells at 0.05 to 0.2 mg/kg, ip administered thrice a week for 2 weeks starting 24 hrs before tumor implantation by clinical test. The class given is organism-based. The conditions noted are these: in vivo. Put shortly: (§3)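 Male C57BL/6 mice, 6–8 weeks old, in groups of 5–6, received 5×10^5 LLC cells sc in the right flank. Compound (0.05–0.2 mg/kg) or DMSO vehicle was given ip thrice weekly for 2 weeks, starting 24 h before implantation. Mice were weighed and examined clinically every other day. At end-point, kidney, lung, spleen, liver and heart sections were H&E-stained and examined microscopically.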

For data set [11], the system named is Mus musculus. Briefly: Toxicity in C57BL/6 mouse allografted with mouse LLC cells assessed as effect on vital organs at 0.05 to 0.2 mg/kg, ip administered thrice a week for 2 weeks starting 24 hrs before tumor implantation by haematoxylin-eosin staining-based microscopic analysis. It is filed as organism-based. The conditions noted are these: in vivo. Put shortly: as §3

Data set [12] concerns Lewis lung carcinoma. Briefly: Antiangiogenic activity in mouse LLC cells allografted in C57BL/6 mouse assessed as decrease of microvessel density in tumor at 0.2 mg/kg, ip administered thrice a week for 2 weeks starting 24 hrs before tumor implantation measured post last dose by IHC analysis. The class given is functional, organism-based. The gist of the method:
as §2

Data set [13] relates to HUVEC. Put plainly: Effect on KIF20A gene expression in serum-starved HUVEC after 6 hrs by microarray analysis relative to control. The class given is functional, Homo sapiens. The gist of the method:
(§4)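 Confluent, serum-starved HUVEC (pooled from 3–5 donors, passage ≤4) treated with 2 μM compound or vehicle with 2.5% FBS for 6 h or 24 h. Total RNA hybridized to Illumina Human-HT12 arrays. Data were background-corrected, vst-transformed and rsn-normalized. Hits called by moderated paired t-test versus DMSO-treated cells, p < 0.05 and log2 fold change >|0.5|.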

The test system of data set [14] is HUVEC. Put plainly: Effect on RNA28S5 gene expression in serum-starved HUVEC after 6 hrs by microarray analysis relative to control. It is filed as functional, Homo sapiens. The gist of the method:
(§5)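 Serum-starved confluent HUVEC (pooled from 3–5 donors, passage ≤4) were treated with 2 μM compound or vehicle in 2.5% FBS for 6 h or 24 h, and total RNA was isolated. Hybridization was on Illumina Human-HT12. Data were processed with bgAdjust, vst and rsn normalization. Changes versus DMSO were called by moderated paired t-test at p < 0.05 and |log2 fold change| > 0.5.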

Data set [15] relates to HUVEC. Briefly: Effect on RNU1-3 gene expression in serum-starved HUVEC after 6 hrs by microarray analysis relative to control. The class given is functional, Homo sapiens. Put shortly:
as §5

The test system of data set [16] is HUVEC. Briefly: Effect on GNG12 gene expression in serum-starved HUVEC after 24 hrs by microarray analysis relative to control. It is filed as functional, Homo sapiens. Put shortly:
as §4

We go through three compounds from ChEMBL document CHEMBL3856209, “Novel pyrazolopyridine derivatives as potential angiogenesis inhibitors: Synthesis, biological evaluation and transcriptome-based mechanistic analysis” (Eur J Med Chem, 2016).

Molecules are shown by their SMILES. pIC50: −log10 of the molar value. The source made the active and inactive calls. No cut-off for these calls is given here.

Chain of Vascular endothelial growth factor receptor 2 (Homo sapiens) (P35968 whole entry): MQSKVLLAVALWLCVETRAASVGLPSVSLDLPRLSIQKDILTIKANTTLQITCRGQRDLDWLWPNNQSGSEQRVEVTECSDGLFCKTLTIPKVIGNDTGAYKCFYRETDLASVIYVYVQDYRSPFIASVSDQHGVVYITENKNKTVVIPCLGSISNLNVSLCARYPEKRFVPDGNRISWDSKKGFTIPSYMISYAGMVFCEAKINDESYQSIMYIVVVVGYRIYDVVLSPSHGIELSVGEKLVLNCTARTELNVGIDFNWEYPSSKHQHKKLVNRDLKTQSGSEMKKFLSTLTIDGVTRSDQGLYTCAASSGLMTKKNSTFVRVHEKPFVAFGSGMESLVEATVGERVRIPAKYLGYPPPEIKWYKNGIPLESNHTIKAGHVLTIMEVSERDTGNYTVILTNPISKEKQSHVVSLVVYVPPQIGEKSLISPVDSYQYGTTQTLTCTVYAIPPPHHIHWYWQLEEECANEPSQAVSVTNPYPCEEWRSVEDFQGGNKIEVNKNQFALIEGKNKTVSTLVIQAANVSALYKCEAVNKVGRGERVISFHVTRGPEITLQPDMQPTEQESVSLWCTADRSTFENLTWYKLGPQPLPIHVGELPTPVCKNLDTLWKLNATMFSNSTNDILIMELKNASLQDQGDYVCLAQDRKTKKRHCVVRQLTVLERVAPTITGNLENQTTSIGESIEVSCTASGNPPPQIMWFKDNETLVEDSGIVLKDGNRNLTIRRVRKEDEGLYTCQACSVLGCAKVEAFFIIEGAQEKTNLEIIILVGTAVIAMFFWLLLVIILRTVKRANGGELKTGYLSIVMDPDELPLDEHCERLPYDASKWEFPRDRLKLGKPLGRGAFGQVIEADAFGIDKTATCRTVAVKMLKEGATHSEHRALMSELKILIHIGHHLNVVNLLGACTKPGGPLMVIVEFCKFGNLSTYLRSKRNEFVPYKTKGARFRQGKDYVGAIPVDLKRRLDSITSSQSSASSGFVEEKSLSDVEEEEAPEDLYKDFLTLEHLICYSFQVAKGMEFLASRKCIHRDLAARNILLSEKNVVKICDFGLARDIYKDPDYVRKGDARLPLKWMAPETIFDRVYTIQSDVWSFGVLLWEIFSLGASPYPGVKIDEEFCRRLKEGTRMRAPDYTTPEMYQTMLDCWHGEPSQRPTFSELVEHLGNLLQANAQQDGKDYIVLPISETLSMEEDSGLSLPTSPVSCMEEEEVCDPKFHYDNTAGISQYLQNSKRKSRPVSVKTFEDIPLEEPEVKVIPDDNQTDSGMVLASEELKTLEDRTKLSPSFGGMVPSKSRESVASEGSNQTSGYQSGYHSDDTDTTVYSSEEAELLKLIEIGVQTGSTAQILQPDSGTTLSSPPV

In general, pIC50 refers to the IC50 on a negative log10 scale, so that one unit is a factor of ten. As to `COc1ccc(Cn2nc(-c3ccccc3)c3cc(Nc4ccc(N5CCN(C)CC5)cc4)nc(N4CCNCC4)c32)cc1`, the outcome in the data set on HUVEC [1], in the data set on EA.hy 926 and in the data set with Lewis lung carcinoma [12] was Active. The pIC50 in [2] was 4.92. The inhibition result (in the data set on HUVEC [3]; in the data set with HUVEC [4]; in the data set with HUVEC [5]; in [7]; in data set [8]) was “Active” in each case. Besides, the Activity entry (in [6]; in the data set on Mus musculus [10]; with Mus musculus [11]) was “Non-Toxic” throughout. The TGI result with Lewis lung carcinoma [9] was “Active”. The log2FC in the data set with HUVEC [13] is listed as -0.0473; with HUVEC [14], -0.6261; in the data set on HUVEC [15] it was -0.5169; in the data set on HUVEC [16], 0.1458.

For `COc1ccc(Cn2nc(-c3ccccc3)c3cc(Cl)nc(N4CCNCC4)c32)cc1`, the result in the data set with HUVEC [1], with EA.hy 926 and with Lewis lung carcinoma [12] was Active. Also, the pIC50 in data set [2] is 5.37. For the same compound, the inhibition entry (in the data set on HUVEC [3]; in the data set on HUVEC [4]; in the data set with HUVEC [5]; in [7]; in [8]) was “Active” throughout. Moreover, the Activity entry (in data set [6]; in the data set on Mus musculus [10]; in the data set with Mus musculus [11]) was “Non-Toxic” in each case. Moreover, the TGI entry in the data set with Lewis lung carcinoma [9] was “Active”. The log2FC with HUVEC [13] was -0.1005; in the data set with HUVEC [14] it was -0.7662; with HUVEC [15], -0.5393; with HUVEC [16], 0.2465.

As for `COc1ccc(Cn2nc(-c3ccccc3)c3cc(Nc4ccc(N5CCN(C)CC5)cc4)nc(N4CCN(C)CC4)c32)cc1`, the result in the data set with HUVEC [1], in the data set on EA.hy 926 and in the data set with Lewis lung carcinoma [12] was Active. The pIC50 in data set [2] is 5.14. Moreover, the inhibition result (in the data set on HUVEC [3]; in the data set with HUVEC [4]; in the data set on HUVEC [5]; in data set [7]; in data set [8]) was “Active” each time. For the same compound, the Activity result (in data set [6]; in the data set with Mus musculus [10]; with Mus musculus [11]) was “Non-Toxic” in each case. For the same compound, the TGI result with Lewis lung carcinoma [9] is “Active”. For the same compound, the log2FC with HUVEC [13] was -0.1216; in the data set with HUVEC [14], -1.164; in the data set with HUVEC [15] it was -0.5806; in the data set with HUVEC [16], 0.1566.
